ChEMBL document CHEMBL4610116, “Salicylanilide Analog Minimizes Relapse of Clostridioides difficile Infection in Mice” (J Med Chem, 2020)
The source made the active and inactive calls. No cut-off for these calls is given here.

Key:
[1] = Tmax in non-antibioticc-treated C57Bl/6J mouse at 0.3 mg/kg, iv and measured after 5 mins to 24 hrs by LC/MS-SRM analysis; type: ADME, organism-based; details: in vivo
Method in brief: (§1)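 Non-antibiotic-treated C57Bl/6J mice given a single i.v. dose of 0.3 mg/kg; n = 3 per time point. Bled at 5, 10, 30 min and 1, 2, 4, 8, 24 h. Plasma mixed with 2 volumes acetonitrile containing internal standard, centrifuged, supernatant quantified by LC/MS-SRM.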

[2] = Half life in non-antibioticc-treated C57Bl/6J mouse at 0.3 mg/kg, iv and measured after 5 mins to 24 hrs by LC/MS-SRM analysis; type: ADME, organism-based; details: in vivo; method in brief: as §1
[3] = Half life in cefoperazone-treated C57Bl/6J mouse at 1 mg/kg, po dosed each day for 5 days by LC/MS-SRM analysis; type: ADME, organism-based; details: in vivo
Method in brief: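 C57Bl/6J mice pre-treated with cefoperazone 0.5 mg/mL in drinking water for 10 days, then a 2-day washout. Oral dose of 1 mg/kg given daily for 5 days. Bled at 5, 10, 30 min and 1, 2, 4, 10, 24 h after dosing on the first and final days; n = 3 per time point. Plasma mixed with 2 volumes acetonitrile containing internal standard, centrifuged, supernatant analysed by LC/MS-SRM.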

[4] = Cmax in cecum of cefoperazone-treated C57Bl/6J mouse at 1 mg/kg, po dosed each day for 5 days and measured at 4 hrs post last dose by LC/MS-SRM analysis; type: ADME, organism-based, Caecum; set-up: dose 1 mg/kg, route oral
Method in brief: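 Cefoperazone-pretreated mice (0.5 mg/mL in drinking water, 10 days; 2-day washout) dosed orally at 1 mg/kg daily for 5 days. On the final day, mice euthanized at 30 min, 4 h and 24 h post-dose and cecal contents collected. Samples homogenized in 4 volumes acetonitrile containing internal standard, centrifuged, supernatant analysed by LC/MS-SRM.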

[5] = Ratio of Cmin in cecum of cefoperazone-treated C57Bl/6J mouse at 1 mg/kg, po dosed each day for 5 days and measured over 24 hrs post last dose by LC/MS-SRM analysis to MIC for antimicrobial activity against Clostridioides difficile CD10463 incubated for 20 to 24 hrs by broth microdilution method; type: ADME, organism-based; details: in vivo
[6] = Toxicity in sheep RBC assessed as induction of hemolysis at 0.625 to 80 uM incubated for 1 hr at 37 degC relative to control; type: cell-based, Ovis aries, Erythrocyte; details: sheep red blood cells (erythrocytes), read-out: Activity
Method in brief: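 Sheep erythrocytes washed three times in PBS pH 7.4. A 3% suspension mixed 1:1 with compound in PBS, final 0.625–80 µM, for 1 h at 37°C. Centrifuged at 500 × g and supernatant absorbance read at 540 nm. 1% Triton X-100 served as positive control and 1.6% DMSO in PBS as negative control.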

Clostridioides difficile = assay: Suppression of relapse of Clostridioides difficile 630 infection in cefoperazone-treated C57BL/6J mouse model of recurrent Clostridioides difficile 630 infection assessed as reduction in histopathological summary scores at 5 mg/kg, po for 5 days from day 4 to 9 after infection with spores measured on day day 14; type: functional, organism-based
Method in brief: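 Recurrent CDI model in cefoperazone-treated C57BL/6J mice challenged with strain 630 and gavaged on days 4–9 (n = 6 per group). At necropsy on day 14, H&E-stained cecum and colon scored 0–4 each for edema, inflammatory cell infiltration and epithelial damage. Scoring done blinded by a veterinary pathologist.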

[7] = Effect on gut microbiota in cefoperazone-treated C57BL/6J mouse model of recurrent Clostridioides difficile 630 infection assessed as increase in abundance of group-Ruminococcaceae at 5 mg/kg, po for 5 days from day 4 to 9 after infection with spores measured on day day 14 by 16S rRNA Illumina sequencing analysis; type: ADME, organism-based; details: in vivo, 120 h
Method in brief: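 Recurrent CDI model in cefoperazone-treated C57BL/6J mice challenged with strain 630 and gavaged on days 4–9 (n = 6 per group). Cecal tissue snips collected at necropsy underwent 16S rRNA gene community sequencing on Illumina MiSeq.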

O=C(Nc1cc(C(F)(F)F)c(Oc2ccc(Cl)cc2)c(C(F)(F)F)c1)c1cc(Cl)cc(Cl)c1O
Tmax [1]: 0.17 h | half-life [2]: 5 h | half-life [3]: 10.7 h | Cmax [4]: 50 µM | Ratio [5]: 100 | hemolysis at 1 h, up to 80 µM [6]: < 2% | Activity (Clostridioides difficile): Active | Activity [7]: Non-Toxic
